# Source: ChEMBL document CHEMBL3392956, “Evaluation of synthetic naphthalene derivatives as novel chemical chaperones that mimic 4-phenylbutyric acid” (Bioorg Med Chem Lett, 2015)
# The source made the active and inactive calls. The rule behind the calls is not given here.
# Key:
# [1] = system: SH-SY5Y; assay: Protection against ER stress-induced human SH-SY5Y cell damage assessed as cell viability at 0.1 mM after 48 hrs by crystal violet assay; format: functional, cell-based
# In short: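 Human neuroblastoma SH-SY5Y cells stably expressing Pael-R–FLAG were incubated with or without compound at 0.1, 0.5 or 1.0 mM for 48 h. Viability was determined by crystal violet assay. Values are means ± SE of three independent experiments.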
# [2] = Chemical chaperone activity assessed as suppression of alpha-lactalbumin-bovine serum albumin aggregation at 3 mM by turbidity assay; format: physicochemical; details: 3000 µM
# In short: (§1)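 Reduced alpha-lactalbumin (r-LA) was made by incubating LA with 5 mM dithiothreitol and 2.5 mM EDTA for 30 min at 25 °C. Aggregation was started at 37 °C by adding denatured bovine serum albumin, with DMSO vehicle or compound present. Turbidity was read as optical density at 488 nm and expressed relative to the matching controls. Values are means ± SE of four independent experiments.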
# [3] = Chemical chaperone activity assessed as suppression of alpha-lactalbumin-bovine serum albumin aggregation at 0.3 mM by turbidity assay; format: physicochemical; details: 300 µM; in short: as §1
SMILES,Activity [1],Activity [2],Activity [3]
O=C(O)CCCc1ccccc1,Active,Active,
COc1ccc2cc(CCC(=O)O)ccc2c1,Active,,Active
COc1ccc2ccccc2c1CCCCC(=O)O,Active,,Active
COc1ccc2cc(CCCCC(=O)O)ccc2c1,Active,,Active
COc1ccc2cc(/C=C/C(=O)O)ccc2c1,Active,,Active
COc1ccc2ccccc2c1/C=C/C(=O)O,Active,,Active
COc1ccc2ccccc2c1CC/C=C/C(=O)O,Active,,Active
COc1ccc2ccccc2c1CCC(=O)O,Active,,Active
COc1ccc(CCC(=O)O)c2ccccc12,Active,,Active
COc1ccc(CCCCC(=O)O)c2ccccc12,Active,,Active
COc1ccc(/C=C/C(=O)O)c2ccccc12,Active,,Active
COc1ccc2cc(CC/C=C/C(=O)O)ccc2c1,Active,,Active
